In the library only some 2.3% were active in any assay of this set; here they are far more common.
Myeloid diff MLP = myeloid differentiation induction; ER-HoxA9 myeloid progenitors, lysozyme-GFP differentiation, flow cytometry; calls only at 10 µM; 360,000 tested, 1% active; AID 624256;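 active = normalized GFP-positive differentiation at or above the plate's own cutoff, the solvent-only control mean plus 3 SD; inconclusive = no clear call, values can overlap the other calls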;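 note: cells exposed to compound for four days before flow analysis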
CSN deneddyl inh = blocks human CSN-mediated cullin deneddylation; Q92905; Purified CSN, SCF-Nedd8-OG deneddylation, fluorescence polarization; inhibition, % at 12.5 µM; 360,000 tested, 0.38% active; AID 651999;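 active = pattern-corrected inhibition above about 35%, with an unprinted fluorescence ratio check between 0.5 and 1.5, limit read from the data, passing the limit was not always enough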
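Material: purified human Csn5 enzyme expressed in HEK293T cells / Medium: Tris buffer pH 7.5, NaCl, DTT, Tween-20, trehalose, ovalbumin / Compound dosing: 12.5 µM single point / Schedule: 90 min incubation of compound, enzyme and substrate at room temperature / Signal: fluorescence polarization of the substrate / Control set: no-enzyme wells high, enzyme-with-substrate wells low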
TPT1 inh = inhibitors of Candida albicans tRNA 2'-phosphotransferase TPT1; 300,000 tested, 0.81% active; inhibition, % at 5 µM; recombinant caTPT1, FP RNA substrate dephosphorylation;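 active = inhibition above the mean of all tested compounds plus 3 SD, set per screening campaign, cut at about 24% in these data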
HNF4A DNA FP = change in binding of human HNF4 alpha to DNA; 360,000 tested, 0.3% active; P41235; activity change, % at 10 µM; AID 1224865; HNF4a-FITC DNA binding, fluorescence polarization, 1 h; in the data active = activity change above about 30%, passing the limit was not always enough
Target sequence (P41235 whole entry, looked up): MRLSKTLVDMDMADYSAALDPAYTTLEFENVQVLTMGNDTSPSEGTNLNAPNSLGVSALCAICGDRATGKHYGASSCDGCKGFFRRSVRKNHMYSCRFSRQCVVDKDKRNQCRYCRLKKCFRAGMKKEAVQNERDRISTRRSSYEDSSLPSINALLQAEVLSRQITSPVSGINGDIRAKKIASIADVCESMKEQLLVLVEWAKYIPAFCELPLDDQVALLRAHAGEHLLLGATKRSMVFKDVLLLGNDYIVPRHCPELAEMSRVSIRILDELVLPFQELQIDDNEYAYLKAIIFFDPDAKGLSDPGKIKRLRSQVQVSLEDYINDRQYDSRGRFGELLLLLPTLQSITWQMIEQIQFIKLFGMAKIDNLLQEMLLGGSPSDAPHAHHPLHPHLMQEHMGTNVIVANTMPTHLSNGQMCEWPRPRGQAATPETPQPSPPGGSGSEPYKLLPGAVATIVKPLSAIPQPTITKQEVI
Rpn11 inh = Rpn11 (human) deubiquitinase inhibition; inhibition, % at 20 µM; 360,000 tested, 0.59% active; human 26S proteasome, Ub4-pepOG fluorescence polarization; 20S core pre-blocked with epoxomicin;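 active = inhibition at 20 µM, scaled to each plate's controls, above about 33%, limit read from the data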
Myeloid diff CP1 = compounds promoting myeloid differentiation | shares compounds with Myeloid diff MLP | ER-HoxA9 myeloid progenitors, GFP/Mac1 double-positive flow | calls only | 2,300 tested, 2% active | AID 651706;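 active = share of green or green-and-red cells above 9 and 9% in run 1 or 4 and 3% in run 2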
GFP autofluor = flagged as fluorescent in myeloid differentiation counter-screen | shares compounds with Myeloid diff MLP | ER-HoxA9 myeloid progenitors, no estrogen, GFP autofluorescence flow cytometry; vehicle wells 0%, positive control 100% | fluorescence response, % (no concentration beside the values) | 2,300 tested, 7.4% active;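 active = over 5% cells positive for green fluorescent reporter, or over 2% positive for both it and APC stain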
A number is an active result; . = inactive; ? = inconclusive; / = no result shown; + = active, no number.

SMILES	Myeloid diff MLP	CSN deneddyl inh	TPT1 inh	HNF4A DNA FP	Rpn11 inh	Myeloid diff CP1	GFP autofluor
COc1ccc(/C=C\C(=O)c2c(O)ccc3c(C)cc(=O)oc23)cc1OC	.	.	.	.	.	.	.
O=C1c2cc(O)cc(O)c2C(=O)c2c1cc(O)c([C@@H](CO)CCO)c2O	.	.	.	.	.	/	/
COC(=O)[C@]12CCCCC=C1N(CCc1ccc(OC)c(OC)c1)C(=O)[C@H](CC(=O)NCCc1ccccc1OC)C2	.	.	/	.	/	/	/
NC(=O)c1ccc(N=Nc2c(-c3ccccc3)[nH]n(-c3ccccc3)c2=O)cc1	/	/	.	/	/	/	/
CCC(C(=O)OCC(=O)N1C(C)CCCC1C)c1ccccc1 (stereo not drawn)	.	.	.	.	.	.	.
CCN(C[C@H]1N[C@@](Cc2ccccc2)(C(=O)OC)[C@H]2C(=O)N(C)C(=O)[C@@H]12)C(=O)NC(C)C	.	.	/	.	.	/	/
CCn1c(SCC(=O)N2CCN(c3ccc(F)cc3)CC2)nc2ccccc2c1=O	.	.	.	.	.	.	.
COc1ccc(CNCc2cc(Cl)ccc2O)cc1	.	.	.	.	.	.	.
CN(CC(=O)Nc1ccccc1Cl)C1CCS(=O)(=O)C1 (stereo not drawn)	.	.	/	.	.	/	/
C[C@H]1CN([C@@H](C)CO)C(=O)c2cc(Br)cnc2O[C@H]1CN(C)C(=O)C1CC1	.	.	/	.	.	/	/
CCCSc1nc(N2CCOCC2)c2c(c1C#N)CCCC2	.	.	.	.	.	/	/
Nc1nc(-c2ccc(Oc3ccccc3)cc2)c(CC(=O)O)s1	.	42	/	.	/	.	.
O=C(O)c1cccc(NC2=C(Cl)C(=O)c3ccccc3C2=O)c1	+	.	/	.	.	.	.
CC(=O)Nc1cc(-c2cccc(C(=O)NCCN(C)C)c2)cn2c(-c3ccc(S(C)(=O)=O)cc3)cnc12	+	.	/	.	.	.	5.3
N#CNC(=Nc1cccc(F)c1)SCc1cccc(F)c1	.	.	.	.	.	/	/
Cn1nc(C(C)(C)C)cc1C(=O)N1CCCC(c2cc(C(=O)NCc3ccccc3)no2)C1 (stereo not drawn)	.	.	/	.	.	/	/
COc1ccc(N2CCN(Cc3nc4c(c(=O)n(C)c(=O)n4C)n3Cc3cccc(C)c3)CC2)cc1	.	.	.	.	.	.	.
N#Cc1cc2cc3c(cc2nc1NCCNC(=S)NCCCN1CCOCC1)OCO3	.	.	.	.	.	/	/
Cc1ccc(C)c(OCc2nnc(N)s2)c1	.	.	.	.	.	.	.
Cn1c(=O)c2c(SCC(=O)c3ccccc3)nc(C3CC3)nc2n(C)c1=O	.	.	.	.	.	.	.
NC(=S)N/N=C/c1ccc(-c2cc(Cl)cc(Cl)c2)o1	.	.	.	.	.	/	/
NNC(=O)c1ccc(COc2cccc3ccccc23)o1	+	.	.	.	.	.	.
COc1nc(OC)nc(N2CCCCCC2)n1	.	.	.	.	.	.	.
CCc1cccc(NC(=O)CCS(=O)(=O)c2ccc(Br)cc2)c1	.	.	.	.	.	/	/
Cc1nn(C)cc1C1C2=C(CC(C)(C)CC2=O)N(c2ccccc2)C2=C1C(=O)CC(C)(C)C2	.	.	.	.	.	/	/
SMILES	Myeloid diff MLP	CSN deneddyl inh	TPT1 inh	HNF4A DNA FP	Rpn11 inh	Myeloid diff CP1	GFP autofluor
O=C(Nc1ccc(N2CCN(C(=O)c3cccs3)CC2)cc1)c1ccc(F)cc1	.	.	.	.	.	/	/
COCCNC(=O)C1(C)CCCN(C(=O)c2cc(C)oc2C)C1 (stereo not drawn)	.	.	/	.	.	/	/
CCCSc1nc(C)c2cc(C)cc(C)c2n1	+	.	.	.	.	.	.
Cc1cc(C)nc(/N=C(/NC(=O)Nc2cccc(Cl)c2)Nc2ccccc2)n1	.	.	.	.	.	.	.
CCCN(CC(=O)Nc1ccccc1OC)C(=O)CSC(=S)N1CCCC1	.	.	/	.	.	/	/
CC(=O)N1CCN(C(=O)CCc2nc3ccccc3c(=O)[nH]2)CC1	+	.	.	.	.	.	.
Cc1cc(Cl)c(C)c(S(=O)(=O)N2CCN(C(=O)C3CCCO3)CC2)c1Cl (stereo not drawn)	+	.	/	.	.	.	.
CCNc1nc(SCC(N)=O)nc2sc3c(c12)CCN(C)C3	.	.	/	.	.	.	.
COCCn1c(N)c(C#N)c2nc3ccccc3nc21	.	.	.	.	.	/	/
CC(C)CCNC(=O)CN(C(=O)Cn1nnc(-c2ccccc2F)n1)c1cccc2c1CCCC2	.	.	.	.	.	/	/
C=CCN1C(=O)/C(=C2/Sc3ccccc3N2C)SC1=Nc1c(C)n[nH]c1C	.	.	.	.	.	/	/
CCc1c(C)sc2nc3c(C(=O)N4CCOCC4)cc(C(=O)c4cc(F)ccc4O)cn3c(=O)c12	.	.	.	.	.	/	/
Cc1c(C(=O)N2CCC(C)CC2)oc2ccc3c(c12)C(O)CC1(CCCCC1)O3 (stereo not drawn)	+	.	.	.	.	.	.
CNc1ccc([N+](=O)[O-])cc1-c1nc2ccccc2[nH]c1=O	+	.	.	.	.	.	.
NNC(=O)c1ccc(COc2ccc3ccccc3c2)o1	+	.	.	.	.	.	.
COc1ccc2cnn(CCOc3cc(C)ccc3C(C)C)c(=O)c2c1OC	+	.	.	.	.	.	.
C[C@@H]1CN([C@H](C)CO)S(=O)(=O)c2ccc(Br)cc2O[C@H]1CN(C)C(=O)Nc1cccc(F)c1	.	.	/	.	.	.	.
COC(=O)CSc1nnc(-c2ccc(S(=O)(=O)N3CCCCC3)cc2)o1	+	.	.	.	.	.	.
O=C(Nc1cc(Br)ccc1O)c1cc(-c2cccs2)on1	+	.	.	.	.	.	.
CC[N+](C)(CC)CCC(c1ccccc1)C1CCCCC1 (stereo not drawn)	.	.	.	.	.	.	.
CC(=O)N1CCc2cc(S(=O)(=O)NCCC(=O)Nc3ccc4c(c3)OCCO4)ccc21	.	.	.	.	.	.	.
CCOC(=O)c1cc2c(c(-c3ccccc3)n1)[C@@H](CCO)N(S(=O)(=O)C(C)(C)C)C2	.	.	/	.	.	.	.
CCN(CC)C(=O)CSc1ncnc2c(-c3cccs3)nsc12	.	.	.	.	.	.	.
C[C@@H]1CN([C@@H](C)CO)S(=O)(=O)c2ccc(Br)cc2O[C@H]1CN(C)C(=O)CN(C)C	+	.	/	.	.	.	.
COc1ccc2c3c(n(C(=O)OC(C)(C)C)c2c1)C1CC=C(COC(C)=O)CN1CC3 (stereo not drawn)	.	.	/	.	/	/	/
